Measurements taken from ChEMBL document CHEMBL1177650, “Synthesis, structural elucidation and in vitro antiparasitic activity against Trypanosoma cruzi and Leishmania chagasi parasites of novel tetrahydro-1-benzazepine derivatives” (Bioorg Med Chem, 2010).

Tests used:
[1] = Cytotoxicity against human THP1 cells after 72 hrs by MTT assay; assay type: cell-based; settings: THP-1 cells
In short: (§1)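 Vero or transformed THP-1 cells incubated with compound (0.3–300 μM) 72 h at 37 °C, 5% CO2; untreated controls. MTT read-out, formazan OD at 580 nm; % cytotoxicity = 100 × (OD control − OD treated)/OD control. CC50/CC90 by sigmoidal regression; triplicates, repeated twice. DMSO stocks 100× concentrated, diluted in medium.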

[2] = Selectivity index, CC50 for human THP1 cells to IC50 for Leishmania chagasi MHOM/BR/74/PP75 promastigotes; assay type: functional, THP-1
In short: (§2)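 Selectivity index computed as CC50 in THP-1 cells divided by IC50 against the L. chagasi stage named in the line.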

[3] = Selectivity index, CC50 for african green monkey Vero cells to IC50 for Trypanosoma cruzi 320I01 amastigotes; assay type: functional
In short: (§3)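 Selectivity index computed as CC50 in Vero cells divided by IC50 against the T. cruzi stage named in the line.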

Trypanosoma cruzi [4] = assay: Antitrypanosomal activity against Trypanosoma cruzi 320I01 amastigotes infected in african green monkey Vero cells after 5 days by Giemsa staining; assay type: functional, organism-based; settings: 320I01, Vero, 120 h
In short: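 Vero cells (RPMI, 5% hiSBF, 37 °C, 5% CO2) infected 24 h with tissue-derived T. cruzi trypomastigotes at parasite:cell 10:1. Compound dilutions (top 100 μM) applied 5 days at 37 °C, 5% CO2, medium changed once at day 3. Infected cells scored per 300 cells on methanol-fixed Giemsa preparations; IC50/IC90 by sigmoidal regression; triplicates, two experiments.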

Leishmania chagasi [5] = assay: Antileishmanial activity against Leishmania chagasi MHOM/BR/74/PP75 amastigotes infected in human THP1 cells after 5 days by Giemsa staining; assay type: functional, organism-based; settings: MHOM/BR/74/PP75, THP-1, 120 h
In short: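 THP-1 cells (RPMI, 5% hiSBF, 37 °C, 5% CO2) transformed, then infected 24 h with late-phase L. chagasi promastigotes at parasite:cell 10:1. Treated with compound dilutions (top 100 μM) 5 days at 37 °C, 5% CO2, medium changed once after 3 days. Infected cells counted per 300 cells on methanol-fixed Giemsa slides; IC50/IC90 by sigmoidal regression; triplicates, repeated twice.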

[6] = Selectivity index, CC50 for african green monkey Vero cells to IC50 for Trypanosoma cruzi 320I01 epimastigote; assay type: functional; in short: as §3
Leishmania chagasi [7] = assay: Antileishmanial activity against Leishmania chagasi MHOM/BR/74/PP75 promastigotes after 72 hrs by haemocytometry; assay type: functional, organism-based; settings: MHOM/BR/74/PP75, 72 h
In short: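 Late-phase L. chagasi promastigotes, grown at 28 °C in RPMI 1640 with hemin, HEPES and 10% hiSBF, exposed to threefold serial dilutions (0.3–100 μM) for 72 h at 28 °C; untreated controls. Growth inhibition from haemocytometer counts; IC50/IC90 by sigmoidal regression; triplicates, repeated twice.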

[8] = Cytotoxicity against african green monkey Vero cells after 72 hrs by MTT assay; assay type: cell-based; settings: chlorocebus sabaeus; in short: as §1
[9] = Selectivity index, CC50 for human THP1 cells to IC50 for Leishmania chagasi MHOM/BR/74/PP75 amastigotes; assay type: functional, THP-1; in short: as §2
Trypanosoma cruzi [10] = assay: Antitrypanosomal activity against Trypanosoma cruzi 320I01 epimastigotes after 72 hrs by haemocytometry; assay type: functional, organism-based; settings: 320I01, 72 h
In short: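 Late-phase T. cruzi epimastigotes cultured in LIT medium with hiFCS at 28 °C; threefold serial dilutions (0.3–100 μM) for 72 h at 28 °C, untreated controls. Parasites counted in a haemocytometer; IC50/IC90 by sigmoidal regression; each concentration in triplicate, two experiments.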

SMILES	IC50 (Trypanosoma cruzi [4]) [µM]	IC90 (Trypanosoma cruzi [4]) [µM]	IC50 (Leishmania chagasi [5]) [µM]	IC90 (Leishmania chagasi [5]) [µM]	IC50 (Leishmania chagasi [7]) [µM]	IC90 (Leishmania chagasi [7]) [µM]	IC50 (Trypanosoma cruzi [10]) [µM]	IC90 (Trypanosoma cruzi [10]) [µM]	CC50 at 72 h [1] [µM]	CC90 at 72 h [1] [µM]	Selectivity Index [2]	Selectivity Index [3]	Selectivity Index [6]	CC50 at 72 h [8] [µM]	CC90 at 72 h [8] [µM]	Selectivity Index [9]
Fc1ccc([C@@H]2C[C@@H]3Cc4ccccc4N2O3)cc1 (relative stereo)	> 100	> 100	> 100	> 100	> 100	> 100	> 100	> 100	183	> 300	>1	>3	>3	> 300	> 300	>1
O[C@@H]1Cc2ccccc2N[C@H](c2ccccc2F)C1 (relative stereo)	> 100	> 100	> 100	> 100	> 100	> 100	63	> 100	> 300	> 300	>3	>3	>4	> 300	> 300	>3
Clc1cccc(Cl)c1[C@@H]1C[C@@H]2Cc3ccccc3N1O2 (relative stereo)	> 100	> 100	> 100	> 100	> 100	> 100	> 100	> 100	> 300	> 300	>3	>3	>3	> 300	> 300	>3
C[C@@H]1[C@H](O)[C@@H](C)/C=C/C=C/C=C/C=C/C=C/C=C/C=C/[C@H](O[C@@H]2O[C@H](C)[C@@H](O)[C@H](N)[C@@H]2O)C[C@@H]2O[C@](O)(C[C@@H](O)C[C@@H](O)[C@H](O)CC[C@@H](O)C[C@@H](O)CC(=O)O[C@H]1C)C[C@H](O)[C@H]2C(=O)O [AMPHOTERICIN B]			0.08	0.14	0.02	0.02			8.79	34.9	439.5					109.87

Continued, in another order:

IC50 (Trypanosoma cruzi [4]) [µM]	IC90 (Trypanosoma cruzi [4]) [µM]	IC50 (Leishmania chagasi [5]) [µM]	IC90 (Leishmania chagasi [5]) [µM]	IC50 (Leishmania chagasi [7]) [µM]	IC90 (Leishmania chagasi [7]) [µM]	IC50 (Trypanosoma cruzi [10]) [µM]	IC90 (Trypanosoma cruzi [10]) [µM]	SMILES	CC50 at 72 h [1] [µM]	CC90 at 72 h [1] [µM]	Selectivity Index [2]	Selectivity Index [3]	Selectivity Index [6]	CC50 at 72 h [8] [µM]	CC90 at 72 h [8] [µM]	Selectivity Index [9]
> 100	> 36.1	> 100	> 100	50.2	> 100	15.3	35.7	O[C@@H]1Cc2cc(Cl)ccc2N[C@H](c2ccccc2Cl)C1 (relative stereo)	75.5	> 300	1.5	>1	6.91	106	> 300	>0.75
> 100	> 100	> 100	> 100	54.7	> 100	> 100	> 100	COc1cccc([C@@H]2C[C@@H]3Cc4ccccc4N2O3)c1 (relative stereo)	> 300	> 300	>5	>3	>3	> 300	> 300	>3
> 34.1	> 34.1	73.2	> 100	39.8	78.5	14.5	34.8	O[C@@H]1Cc2cc(Cl)ccc2N[C@H](c2c(F)cccc2Cl)C1 (relative stereo)	110	214	2.76	>2	6.36	92	182	>1
2.3	9.06					2.33	23.4	CC1CS(=O)(=O)CCN1/N=C/c1ccc([N+](=O)[O-])o1 (configuration not stated) [NIFURTIMOX]				26.7	26.36	61.4	> 300	
